The source of these data is PubChem BioAssay.

Calls of active or inactive are those of the source.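 Rule for the calls, unless noted: active = viability at or below 10% of carrier control in both of two separate runs; inconclusive = viability at or below 10% in only one of the two runs; inactive = the rest.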

Assay [1] is described as follows: reducers of endogenous Her2 protein level, primary screen, SKBR3 breast tumor cells, AlphaScreen, ATP viability (AID 461;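 active = Her2 level under about 52% in both replicate screens, with viability over 70% of control, limit read from the data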;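 for Her2 level: lower value means less Her2 protein in the cells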;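 for viability: percent of carrier control wells set as 100% viability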). The following applies: 18-24 h, measured here: SKBR3 viability, ATP luminescence, at 10 µM.
Assay [2] concerns the target Receptor tyrosine-protein kinase erbB-2 (Homo sapiens) (UniProt P04626). The assay is described as above. The note with it: 18-24 h, at 10 µM, stronger effect = lower value.
Assay [3] in a line: SK-BR-3 cell growth inhibitors, pilot screen, 24 h, human (AID 572).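 Note: compound exposure lasted between 18 and 24 h rather than exactly 24 h; 100% = carrier-treated control wells.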 The note with it: SK-BR-3 viability, CellTiter-Glo luminescence, at 10 µM, stronger effect = lower value.
Assay [4] can be described thus: HUVEC growth inhibition – cell-based, human, primary screen (AID 575;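 active = viability at or below 30% in both replicate assays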;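 note: 100% = median of untreated cell wells with 0.1% DMSO on each plate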). The note with it: HUVEC proliferation, CellTiter-Glo luminescence, 72 h; at 10 µM; stronger effect = lower value. Put shortly: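 Assay system: Primary human umbilical vein endothelial cells | Quantity: 1250 cells per well | Medium: Supplemented EBM, 2% fetal bovine serum | Detection: CellTiter-Glo luminescence measuring cellular ATP | Read-out: % viability vs DMSO wells | Plate: Collagen-coated 384-well format | Times: 72 h exposure, 37 °C, 5% CO2, 30 min RT equilibration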
In general terms: In ATP-based viability assays light output follows the ATP content of the culture.

Assay [5] is described as follows: growth inhibitors of H69AR lung tumor, primary screen, human, duplicate replicates (AID 580;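 active = viability at or under a set limit in both replicates, limit being median viability minus 3 SD, cut at about 48% in these data, passing the limit was not always enough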;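 note: 100% = mean luminescence of untreated wells and 0% = no signal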). The following applies: H69AR lung tumor cells viability, ATP luminescence, 72 h; at 10 µM; stronger effect = lower value.
Assay [6] is described as follows: reversal of MRP1-mediated doxorubicin resistance, pilot screen, H69AR cells, doxorubicin co-treatment (AID 601;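 active = viability loss from added drug above about 55%, and viability with drug at most 40%, in both replicates, limit read from the data, passing the limit was not always enough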). The note with it: CellTiter-Glo, 72 h, at 10 µM; for differential viability (reversal): stronger effect = higher value.
A short description of assay [7]: 384-well plate pilot, post-Golgi transport modulator project, inhibition of yeast transport mutant growth (AID 636; in the data active = inhibition above about 31%). The following applies: absorbance 615 nm, about 18 h, stronger effect = higher value.
The nature of assay [8]: growth suppression of yeast trafficking mutant, preliminary HTS, modulators of trafficking downstream of Golgi apparatus project, 1536-format plate, OD 615 nm (AID 637; in the data active = inhibition above about 30%). The note with it: yeast transport mutant growth, absorbance 615 nm, 18 h; stronger effect = higher value.
[9] abbreviates: H69AR cells + 2 uM doxorubicin, measured here: viability with 2 uM doxorubicin, stronger effect = lower value.
[10] abbreviates: H69AR cells, compound alone cytotoxicity.

Chain of Receptor tyrosine-protein kinase erbB-2 (Homo sapiens) (P04626 whole entry, looked up): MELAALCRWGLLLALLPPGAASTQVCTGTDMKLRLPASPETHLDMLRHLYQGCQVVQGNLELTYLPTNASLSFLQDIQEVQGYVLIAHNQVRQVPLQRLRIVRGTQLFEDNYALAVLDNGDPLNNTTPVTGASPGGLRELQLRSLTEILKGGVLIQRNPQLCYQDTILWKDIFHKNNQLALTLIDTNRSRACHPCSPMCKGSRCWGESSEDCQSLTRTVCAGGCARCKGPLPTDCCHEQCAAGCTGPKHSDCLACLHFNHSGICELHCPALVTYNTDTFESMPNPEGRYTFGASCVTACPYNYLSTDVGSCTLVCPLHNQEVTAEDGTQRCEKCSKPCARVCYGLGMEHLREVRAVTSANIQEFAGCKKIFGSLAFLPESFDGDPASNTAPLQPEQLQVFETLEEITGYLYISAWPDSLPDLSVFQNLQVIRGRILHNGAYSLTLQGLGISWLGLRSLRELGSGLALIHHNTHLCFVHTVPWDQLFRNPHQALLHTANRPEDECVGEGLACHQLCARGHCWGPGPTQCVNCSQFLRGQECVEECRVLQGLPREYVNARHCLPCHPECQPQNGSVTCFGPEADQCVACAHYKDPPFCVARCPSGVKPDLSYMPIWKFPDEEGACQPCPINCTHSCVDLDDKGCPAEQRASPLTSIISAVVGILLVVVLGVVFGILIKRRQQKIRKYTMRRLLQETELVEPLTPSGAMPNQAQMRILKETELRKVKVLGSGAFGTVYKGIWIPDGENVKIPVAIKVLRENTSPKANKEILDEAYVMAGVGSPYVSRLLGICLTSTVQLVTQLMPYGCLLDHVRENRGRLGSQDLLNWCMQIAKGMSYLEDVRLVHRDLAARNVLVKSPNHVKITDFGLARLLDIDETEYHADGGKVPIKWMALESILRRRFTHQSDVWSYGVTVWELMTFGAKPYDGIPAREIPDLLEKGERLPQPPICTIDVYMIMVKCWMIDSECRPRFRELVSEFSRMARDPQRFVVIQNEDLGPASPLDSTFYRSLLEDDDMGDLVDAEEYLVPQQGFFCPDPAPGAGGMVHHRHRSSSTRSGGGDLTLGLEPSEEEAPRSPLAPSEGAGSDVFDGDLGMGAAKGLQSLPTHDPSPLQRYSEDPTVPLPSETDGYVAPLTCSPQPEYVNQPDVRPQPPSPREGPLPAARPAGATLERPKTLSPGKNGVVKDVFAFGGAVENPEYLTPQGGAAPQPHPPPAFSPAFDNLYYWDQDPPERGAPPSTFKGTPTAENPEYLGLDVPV

With `CCOc1ccccc1N(CC(=O)NC1CCCC1)C(=O)CCCC(=O)Nc1ccccn1`, the viability was 91% in assay [1]; 91% (inactive) in assay [3]; 106% (inactive) in assay [4]; 112% (inactive) in assay [5]; 96.3% in assay [6] (setting [9]); 112% in assay [6] (setting [10]). Besides, in assay [2], the Her2 level was 93.5% (inactive). Also, the differential viability (reversal) in assay [6] (H69AR cells + 2 uM doxorubicin) was 15.3% (inactive). Moreover, the inhibition is -2.16% (inactive) in assay [7] and 6.03% (inactive) in assay [8].
Consider `COc1ccc2c(c1)CCc1c(C(=O)NCc3cccnc3)noc1-2`, for which the viability in assay [1] is 97.5%; in assay [3], 97.5% (inactive); in assay [4] it was 102% (inactive); in assay [5], 103% (inactive); in assay [6] (setting [9]), 85.3%; in assay [6] (setting [10]), 103%. In addition, the Her2 level in assay [2] is 95.5% (inactive). For the same molecule, the differential viability (reversal) in assay [6] (H69AR cells + 2 uM doxorubicin) is 17.7% (inactive). Moreover, the inhibition is -1.71% (inactive) in assay [7] and 0.55% (inactive) in assay [8].
For the molecule `CN(c1ccccc1)S(=O)(=O)c1ccc(C(=O)OCC(=O)NCc2ccco2)cc1`, the viability in assay [1] was 95.5%; in assay [3], 95.5% (inactive); in assay [4], 88.5% (inactive); in assay [5] it was 74.4% (inactive); in assay [6] (setting [9]) it was 84.8%; in assay [6] (setting [10]), 74.4%. Also, in assay [2], the Her2 level is 112% (inactive). In addition, the differential viability (reversal) in assay [6] (H69AR cells + 2 uM doxorubicin) is -10.4% (inactive). For the same molecule, the inhibition in assay [7] is 2.03% (inactive); in assay [8], 16.4% (inactive).
For `CCSc1nnc(NC(=O)CSc2ncccn2)s1`, the viability was 97.5% in assay [1]; 97.5% (inactive) in assay [3]; 112% (inactive) in assay [4]; 107% (inactive) in assay [5]; 84.5% in assay [6] (setting [9]); 107% in assay [6] (setting [10]). In assay [2], the Her2 level is 102% (inactive). Further, the differential viability (reversal) in assay [6] (H69AR cells + 2 uM doxorubicin) is 22.3% (inactive). For the same molecule, the inhibition was -5.07% (inactive) in assay [7] and -2.74% (inactive) in assay [8].
For `CC(C)OCCCNC(=O)c1cc2c(s1)CS(=O)(=O)C2`, the viability in assay [1] was 99%; in assay [3], 99% (inactive); in assay [4], 90.3% (inactive); in assay [5], 94.6% (inactive); in assay [6] (setting [9]), 96.1%; in assay [6] (setting [10]), 94.6%. Moreover, in assay [2], the Her2 level was 104% (inactive). In addition, the differential viability (reversal) in assay [6] (H69AR cells + 2 uM doxorubicin) is -1.46% (inactive). Besides, the figures for the inhibition in assay [7] and in assay [8] were 1.03% (inactive) and -8.5% (inactive), respectively.
For `O=C(OCC(=O)c1cccs1)C1=COCCO1`, the viability in assay [1] was 89%; in assay [3], 89% (inactive); in assay [4] it was 91.6% (inactive); in assay [5], 89.1% (inactive); in assay [6] (setting [9]) it was 87.6%; in assay [6] (setting [10]) it was 89.1%. The Her2 level in assay [2] was 102% (inactive). In assay [6] (H69AR cells + 2 uM doxorubicin), the differential viability (reversal) was 1.52% (inactive). For the same molecule, the results for the inhibition in assay [7] and in assay [8] were -0.38% (inactive) and -1% (inactive), respectively.
As to `CCOC(=O)C1CCCN(CCCc2ccccc2)C1` (stereo not given), the viability is 104% in assay [1]; 104% (inactive) in assay [3]; 105% (inactive) in assay [4]; 90.8% (inactive) in assay [5]; 87.6% in assay [6] (setting [9]); 90.8% in assay [6] (setting [10]). For the same molecule, in assay [2], the Her2 level was 91% (inactive). In addition, in assay [6] (H69AR cells + 2 uM doxorubicin), the differential viability (reversal) was 3.21% (inactive). Further, the inhibition is -5.47% (inactive) in assay [7] and -1.9% (inactive) in assay [8].
On to `CCCCn1nc(C(=O)N2CCc3ccccc32)c2ccccc2c1=O`, for which the viability was 81.5% in assay [1]; 81.5% (inactive) in assay [3]; 91.8% (inactive) in assay [4]; 93.9% (inactive) in assay [5]; 105% in assay [6] (setting [9]); 93.9% in assay [6] (setting [10]). Besides, the Her2 level in assay [2] is 110% (inactive). In addition, the differential viability (reversal) in assay [6] (H69AR cells + 2 uM doxorubicin) was -11.2% (inactive). Besides, the inhibition in assay [7] was -0.4% (inactive); in assay [8], -10.6% (inactive).
With `CCOC(=O)c1sc(C)c2c(=O)n(CC)nnc12`, the viability in assay [1] was 94%; in assay [3] it was 94% (inactive); in assay [4], 98.3% (inactive); in assay [5], 103% (inactive); in assay [6] (setting [9]), 102%; in assay [6] (setting [10]) it was 103%. In addition, the Her2 level in assay [2] is 111% (inactive). The differential viability (reversal) in assay [6] (H69AR cells + 2 uM doxorubicin) is 1.48% (inactive). In addition, the inhibition in assay [7] is -4% (inactive); in assay [8], -9.52% (inactive).
For the molecule `O=C1CCn2nc(-c3ccc(Cl)cc3)cc2N1`, the viability in assay [1] was 106%; in assay [3] it was 106% (inactive); in assay [4], 31.3% (inactive); in assay [5], 97.8% (inactive); in assay [6] (setting [9]) it was 91.8%; in assay [6] (setting [10]) it was 97.8%. The Her2 level in assay [2] is 96% (inactive). Further, the differential viability (reversal) in assay [6] (H69AR cells + 2 uM doxorubicin) was 5.93% (inactive). The inhibition was -2.18% (inactive) in assay [7] and 1.83% (inactive) in assay [8].
With `O=C(Nc1ccccc1-c1ccccc1)NC1CCN(CC(=O)N2CCOCC2)CC1`, the viability is 98% in assay [1]; 98% (inactive) in assay [3]; 91.7% (inactive) in assay [4]; 99.3% (inactive) in assay [5]; 91.4% in assay [6] (setting [9]); 99.3% in assay [6] (setting [10]). Also, in assay [2], the Her2 level was 103% (inactive). Also, in assay [6] (H69AR cells + 2 uM doxorubicin), the differential viability (reversal) is 7.87% (inactive). The inhibition in assay [7] is -2.34% (inactive); in assay [8], -3.11% (inactive).
Regarding `c1ccc(Nc2ccccc2Nc2ccccn2)nc1`, the viability is 138% in assay [1]; 138% (inactive) in assay [3]; 95.8% (inactive) in assay [4]; 91.7% (inactive) in assay [5]; 99.2% in assay [6] (setting [9]); 91.7% in assay [6] (setting [10]). Further, the Her2 level in assay [2] is 108% (inactive). Besides, the differential viability (reversal) in assay [6] (H69AR cells + 2 uM doxorubicin) is -7.51% (inactive). For the same molecule, the inhibition was -3.33% (inactive) in assay [7] and 5.08% (inactive) in assay [8].
Consider `COC(=O)c1c(-c2ccc(F)cc2)noc1N`, for which the viability in assay [1] was 94%; in assay [3], 94% (inactive); in assay [4], 89.4% (inactive); in assay [5], 93.3% (inactive); in assay [6] (setting [9]) it was 89.5%; in assay [6] (setting [10]), 93.3%. Further, the Her2 level in assay [2] was 97.5% (inactive). Besides, in assay [6] (H69AR cells + 2 uM doxorubicin), the differential viability (reversal) is 3.79% (inactive). The inhibition was -2.97% (inactive) in assay [7] and 1.33% (inactive) in assay [8].
In the case of `O=c1cc(CN2CCN(c3ccc(F)cc3)CC2)nc2sccn12`, the viability in assay [1] was 85%; in assay [3], 85% (inactive); in assay [4], 87.9% (inactive); in assay [5], 87.2% (inactive); in assay [6] (setting [9]) it was 92.1%; in assay [6] (setting [10]) it was 87.2%. Besides, in assay [2], the Her2 level was 118% (inactive). In addition, the differential viability (reversal) in assay [6] (H69AR cells + 2 uM doxorubicin) is -4.83% (inactive). Besides, the inhibition in assay [7] is 5.45% (inactive); in assay [8] it was -14.2% (inactive).
Regarding `CCCOc1cc(C)c(S(=O)(=O)N2CCN(C)CC2)cc1C`, the viability in assay [1] is 89%; in assay [3], 89% (inactive); in assay [4], 104% (inactive); in assay [5] it was 95.2% (inactive); in assay [6] (setting [9]) it was 92.9%; in assay [6] (setting [10]) it was 95.2%. Moreover, in assay [2], the Her2 level was 99% (inactive). The differential viability (reversal) in assay [6] (H69AR cells + 2 uM doxorubicin) is 2.26% (inactive). The inhibition in assay [7] was -1.58% (inactive); in assay [8] it was 5.41% (inactive).
As to `COc1cc(NC(=O)Cc2nn(C)c(=O)c3ccccc23)cc(OC)c1`, the viability in assay [1] is 87.5%; in assay [3] it was 87.5% (inactive); in assay [4], 73% (inactive); in assay [5] it was 84.3% (inactive); in assay [6] (setting [9]), 87.1%; in assay [6] (setting [10]), 84.3%. Also, the Her2 level in assay [2] was 91.5% (inactive). Moreover, in assay [6] (H69AR cells + 2 uM doxorubicin), the differential viability (reversal) is -2.83% (inactive). Moreover, the inhibition is -2.24% (inactive) in assay [7] and -2.9% (inactive) in assay [8].

What is called viability is a read-out of living cells in per cent, often relative to untreated cells. As a reminder, the inhibition is the relative decrease from the control value, in per cent.
